Key:
[1] = target: Neuronal acetylcholine receptor; alpha4/beta2 (Rattus norvegicus, UniProt P09483+P12390); test: Binding affinity against nicotinic receptors from rat brain using [3H]cytisine as radioligand
In short: (§1)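 Rat brain homogenate membranes (15 mg wet tissue) in 50 mmol Tris-HCl, pH 7.4 at 2 °C, with NaCl, KCl, MgCl₂ and CaCl₂. Incubated 75 min at 2 °C with 2 nmol [³H]-cytisine. Separated by GF/C filtration. Nonspecific binding defined with […] (–)-nicotine bitartrate. Ki calculated by Cheng-Prusoff using Kd 1.5 nmol.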

[2] = Compound was evaluated for pKi; in short: as §1
[3] = test system: Mus musculus; test: Minimal analgesic dose of compound injected intracerebroventricularly; assay type: functional
In short: (§2)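 Mouse hot-plate test with compounds given icv. Minimum analgesic dose recorded; efficacy expressed relative to 5 μg morphine icv. Nicotinic origin of analgesia tested by reversal with mecamylamine 2 mg/kg i.p.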

[4] = test system: Mus musculus; test: Effect(%) respect to that of 5 ug/kg of morphine injected intracerebroventricularly; assay type: functional; in short: as §2
[5] = target: Neuronal acetylcholine receptor subunit alpha-7 (Rattus norvegicus, UniProt Q05941); test: compound was evaluated for pKi
Chain of Neuronal acetylcholine receptor subunit alpha-7 (Q05941 whole entry): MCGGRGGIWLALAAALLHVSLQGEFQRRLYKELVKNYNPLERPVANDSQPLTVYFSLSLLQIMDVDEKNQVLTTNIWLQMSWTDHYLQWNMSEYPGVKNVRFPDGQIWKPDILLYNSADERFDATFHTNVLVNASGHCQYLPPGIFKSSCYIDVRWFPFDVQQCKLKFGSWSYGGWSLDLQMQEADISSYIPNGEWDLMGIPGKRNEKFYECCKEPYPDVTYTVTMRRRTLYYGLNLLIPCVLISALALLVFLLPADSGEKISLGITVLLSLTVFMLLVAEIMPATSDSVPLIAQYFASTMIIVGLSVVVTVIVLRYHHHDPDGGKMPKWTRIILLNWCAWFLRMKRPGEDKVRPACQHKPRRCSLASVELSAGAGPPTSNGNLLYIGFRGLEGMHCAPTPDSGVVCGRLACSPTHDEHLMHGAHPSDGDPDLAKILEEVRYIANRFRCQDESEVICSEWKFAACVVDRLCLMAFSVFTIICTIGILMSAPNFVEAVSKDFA

Chain of Neuronal acetylcholine receptor; alpha4/beta2 (P09483 whole entry): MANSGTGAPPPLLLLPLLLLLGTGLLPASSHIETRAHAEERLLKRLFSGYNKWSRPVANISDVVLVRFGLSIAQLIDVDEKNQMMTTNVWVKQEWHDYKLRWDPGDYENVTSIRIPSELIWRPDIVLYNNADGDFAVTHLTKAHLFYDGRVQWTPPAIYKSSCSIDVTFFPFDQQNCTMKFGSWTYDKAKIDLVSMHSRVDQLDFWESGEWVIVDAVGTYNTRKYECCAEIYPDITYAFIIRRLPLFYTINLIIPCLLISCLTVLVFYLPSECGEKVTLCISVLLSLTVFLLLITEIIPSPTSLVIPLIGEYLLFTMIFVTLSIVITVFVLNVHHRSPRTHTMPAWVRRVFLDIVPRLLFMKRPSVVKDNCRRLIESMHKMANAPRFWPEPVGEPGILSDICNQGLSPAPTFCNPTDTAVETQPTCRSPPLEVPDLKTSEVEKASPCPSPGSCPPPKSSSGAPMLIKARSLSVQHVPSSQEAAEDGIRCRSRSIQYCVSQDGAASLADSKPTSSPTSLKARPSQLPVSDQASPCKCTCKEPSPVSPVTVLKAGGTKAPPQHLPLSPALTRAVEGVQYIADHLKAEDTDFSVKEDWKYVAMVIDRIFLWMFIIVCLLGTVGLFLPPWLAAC
Chain of Neuronal acetylcholine receptor; alpha4/beta2 (P12390 whole entry): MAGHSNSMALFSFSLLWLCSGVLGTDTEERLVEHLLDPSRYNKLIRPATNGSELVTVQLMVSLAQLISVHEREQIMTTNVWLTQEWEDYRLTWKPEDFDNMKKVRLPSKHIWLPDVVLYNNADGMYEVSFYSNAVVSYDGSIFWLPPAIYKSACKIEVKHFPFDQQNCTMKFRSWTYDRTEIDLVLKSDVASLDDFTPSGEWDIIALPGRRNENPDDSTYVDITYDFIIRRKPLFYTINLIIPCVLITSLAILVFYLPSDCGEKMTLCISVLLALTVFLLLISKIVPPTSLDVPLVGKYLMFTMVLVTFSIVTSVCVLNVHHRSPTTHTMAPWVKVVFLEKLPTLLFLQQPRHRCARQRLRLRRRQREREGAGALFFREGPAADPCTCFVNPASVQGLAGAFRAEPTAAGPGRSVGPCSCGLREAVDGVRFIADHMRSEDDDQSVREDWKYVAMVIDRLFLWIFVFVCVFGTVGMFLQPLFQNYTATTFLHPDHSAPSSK

## c1cc2c(cc1N1CCNCC1)OCO2
[1]
  Ki: > 10 µM

## CN1CCC(c2ccccc2)CC1
[1]
  Ki: > 10 µM

## CN1CCN(c2cccc(Cl)c2)CC1
[1]
  Ki: > 10 µM

## CN1CCN(c2cccc(O)c2)CC1
[1]
  Ki: > 10 µM

## CN1CCN(C2=CC(=O)CCC2)CC1
[1]
  Ki: > 10 µM

## CC(=O)Nc1cccc(N2CCN(C)CC2)c1
[1]
  Ki: > 10 µM

## CN1CCN(c2ccc(O)cc2)CC1
[1]
  Ki: > 10 µM

## CN1CCN(c2cccnn2)CC1.O=C(O)C(=O)O
[1]
  Ki: 0.386 µM
[2]
  Log Ki: -6.41

## FC(F)(F)c1cccc(N2CCNCC2)c1
[1]
  Ki: > 10 µM

## CC(=O)c1ccc(N2CCNCC2)cc1
[1]
  Ki: > 10 µM

## CN1CC=C(c2cccnc2)CC1.Cl
[3]
  M.A.D: 1 µg/kg
[4]
  Efficacy: 36.5%

## CN1CCN(c2ccc(F)cc2)CC1
[1]
  Ki: > 10 µM

## C[N+]1(C)CCN(c2ccc3c(c2)OCO3)CC1.[I-]
[1]
  Ki: 0.672 µM
[2]
  Log Ki: -6.17

## CN1CCN(c2cccc(C(F)(F)F)c2)CC1
[1]
  Ki: > 10 µM

## CN1CCN(c2ccc(N)cc2)CC1
[1]
  Ki: > 10 µM

## c1cc(N2CCNCC2)ccn1
[1]
  Ki: > 10 µM

## CN1CCN(c2cccc(C#N)c2)CC1
[1]
  Ki: > 10 µM

## CN1CCN(c2ccc3c(c2)OCO3)CC1
[1]
  Ki: > 10 µM

## CN1CCN(c2cccc(N)c2)CC1
[1]
  Ki: 0.18 µM
[2]
  Log Ki: -6.74

## Fc1ccc(N2CCNCC2)cc1
[1]
  Ki: > 10 µM

## O=C(O)C(=O)O.c1cncc(N2CCNCC2)c1
[3]
  M.A.D: 50 µg/kg
[1]
  Ki: 0.09 µM
[2]
  Log Ki: -7.05
[4]
  Efficacy: 51.1%

## CC(=O)c1ccc(N2CCN(C)CC2)cc1
[1]
  Ki: > 10 µM

## CN1CCN(c2cccc(F)c2)CC1.O=C(O)C(=O)O
[1]
  Ki: 6.5 µM
[2]
  Log Ki: -5.19

## CN1CCN(C2=CC(=O)CC2)CC1
[1]
  Ki: > 10 µM

## Cc1ccccc1N1CCN(C)CC1
[1]
  Ki: > 10 µM

## CN1CCN(c2ccc([N+](=O)[O-])cc2)CC1
[1]
  Ki: > 10 µM

## CN1CC=C(c2ccccc2)CC1
[1]
  Ki: > 10 µM

## O=[N+]([O-])c1cccc(N2CCNCC2)c1
[1]
  Ki: > 10 µM

## Cc1cccc(N2CCN(C)CC2)c1
[1]
  Ki: > 10 µM

## Fc1cccc(N2CCNCC2)c1
[1]
  Ki: > 10 µM

## CC(=O)Oc1cccc(N2CCN(C)CC2)c1
[1]
  Ki: 0.8 µM
[5]
  Ki: 0.794 µM
